Measurements reported in ChEMBL document CHEMBL3421559, “Discovery of 5-(2',4'-difluorophenyl)-salicylanilides as new inhibitors of receptor activator of NF-κB ligand (RANKL)-induced osteoclastogenesis” (Eur J Med Chem, 2015).
Calls of active or inactive are those of the source. No cut-off for these calls is given here.

How the values were obtained:
[1] = Retention time of the compound by HPLC analysis; format: physicochemical
Summary of the method: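 Reversed-phase column (5 µm, 4.6 × 250 mm) at 1.0 mL/min with a 0–20% H2O in MeOH gradient.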

[2] = Cytotoxicity against mouse RAW264.7 cells assessed as cell viability at 5 uM after 24 hrs by MTT assay; format: cell-based; conditions: read-out: Activity
Summary of the method: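 RAW264.7 cells at 1 × 10^4 per well in DMEM with 10% FBS were exposed to compound for 24 h. After PBS washes, they got 500 µg/mL MTT for 1 h at 37 °C. Formazan was dissolved in DMSO and read at 540 nm. Viability is relative to control, mean ± SD from at least three independent runs.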

RAW264.7 [3] = experiment: Downregulation of RANKL-induced c-fos gene expression in mouse RAW264.7 cells at 2.5 and 5 uM treated for 1 hr prior to incubation with RANKL for 24 hrs by RT-PCR analysis; format: functional, cell-based
Summary of the method: (§1)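 RAW264.7 cells grown a day in DMEM/10% FBS were switched to α-MEM with 100 ng/mL murine RANKL, with or without compound, for 24 h. Trizol RNA (2 µg) was reverse-transcribed with oligo(dT) and amplified with mouse-specific primers. Products were run on 1.5% agarose with EtBr, and band densities normalized to GAPDH.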

RAW264.7 [4] = experiment: Inhibition of RANKL-induced NF-kappaB activation in mouse RAW264.7 cells assessed as decrease in nuclear translocation of NF-kappaB at 5 uM treated for 1 hr prior to incubation with RANKL for 24 hrs by Western blot assay relative to control TBP gene expression; format: cell-based
Summary of the method: (§2)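 Cells were pretreated with compound for 1 h in α-MEM/10% FBS, then given RANKL (100 ng/mL) for 24 h. Nuclear extracts (18 µg) were separated on 12% SDS-PAGE and blotted to PVDF, blocked with 5% BSA. Blots were probed overnight-style for 12 h at 4 °C with mAbs (1:1000) to NF-κB p65, NFATc1 and TBP, then HRP anti-rabbit (1:10000), with chemiluminescent detection.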

RAW264.7 [5] = experiment: Inhibition of RANKL-induced bone-resorbing activity in mouse RAW264.7 cells assessed as reduction of resorbing pits formed on dentine slices by mature osteoclasts after 4 days by pit formation assay; format: functional, cell-based
Summary of the method: (§3)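 Cells on dentine slices were kept in α-MEM with 10% FBS, 2 mM […] and 100 ng/mL RANKL, with or without compound, and medium was renewed every 2 days. At day 4, cells were removed with 1 M ammonium hydroxide and slices stained with 0.1% toluidine blue. Resorbed area/total area was measured per optical field.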

RAW264.7 [6] = experiment: Inhibition of RANKL-induced osteoclastogenesis in mouse RAW264.7 cells assessed as decrease in TRAP activity after 4 days by TRAP activity assay; conditions: RAW264.7, 96 h
RAW264.7 [7] = experiment: Downregulation of RANKL-induced NFATc1 gene expression in mouse RAW264.7 cells at 2.5 and 5 uM treated for 1 hr prior to incubation with RANKL for 24 hrs by RT-PCR analysis; format: functional, cell-based; summary of the method: as §1
RAW264.7 [8] = experiment: Inhibition of RANKL-induced NF-kappaB activation in mouse RAW264.7 cells assessed as decrease in nuclear accumulation of NF-kappaB at 5 uM treated for 1 hr prior to incubation with RANKL for 24 hrs by ELISA; format: cell-based
Summary of the method: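 After 1 h compound pretreatment and 24 h RANKL (100 ng/mL), nuclear extracts were tested in a p65 DNA-binding ELISA. The plate is coated with NF-κB response element, followed by primary antibody and tagged secondary antibody, with absorbance read at 450 nm.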

RAW264.7 [9] = experiment: Downregulation of RANKL-induced DC-STAMP gene expression in mouse RAW264.7 cells at 2.5 and 5 uM treated for 1 hr prior to incubation with RANKL for 24 hrs by RT-PCR analysis; format: functional, cell-based; summary of the method: as §1
RAW264.7 [10] = experiment: Downregulation of RANKL-induced cathepsin K gene expression in mouse RAW264.7 cells at 2.5 and 5 uM treated for 1 hr prior to incubation with RANKL for 24 hrs by RT-PCR analysis; format: functional, cell-based; summary of the method: as §1
RAW264.7 [11] = experiment: Inhibition of RANKL-induced bone-resorbing activity in mouse RAW264.7 cells assessed as reduction of resorbing pits formed on dentine slices by mature osteoclasts at 5 uM after 4 days by pit formation assay; format: functional; conditions: RAW264.7, Dentine, 96 h; summary of the method: as §3
RAW264.7 [12] = experiment: Downregulation of RANKL-induced NFATc1 nuclear expression in mouse RAW264.7 cells at 5 uM treated for 1 hr prior to incubation with RANKL for 24 hrs by Western blot analysis relative to control TBP gene expression; format: functional; summary of the method: as §2
RAW264.7 [13] = experiment: Downregulation of RANKL-induced MMP-9 gene expression in mouse RAW264.7 cells at 2.5 and uM treated for 1 hr prior to incubation with RANKL for 24 hrs by RT-PCR analysis; format: functional, cell-based; summary of the method: as §1
RAW264.7 [14] = experiment: Downregulation of RANKL-induced TRAP gene expression in mouse RAW264.7 cells at 2.5 and 5 uM treated for 1 hr prior to incubation with RANKL for 24 hrs by RT-PCR analysis; format: functional, cell-based; summary of the method: as §1
RAW264.7 [15] = experiment: Inhibition of RANKL-induced osteoclastogenesis in mouse RAW264.7 cells; format: functional, cell-based
Summary of the method: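 RAW264.7 cells (2 × 10^4 per well) were cultured with 100 ng/mL RANKL in α-MEM/10% FBS, with or without compound. On day 4 they were lysed in 0.1% Triton X-100/50 mM Tris-HCl pH 7.2 on ice. TRAP was assayed with 2 mg/mL 4-nitrophenyl phosphate in 0.09 M citrate for 15 min at 37 °C, stopped with NaOH and read at 405 nm. Values were normalized to BCA protein for IC50.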

Structure (SMILES)	Retention_time [1]	viability at 24 h, 5 µM [2]	IC50 (RAW264.7 [6])	further results
N#Cc1ccc(NC(=O)c2cc(-c3ccc(F)cc3F)ccc2O)cc1	6.84 min	96.2%		
N#Cc1cccc(NC(=O)c2cc(-c3ccc(F)cc3F)ccc2O)c1	6.92 min	72.2%	2.96 µM	inhibition (RAW264.7 [3]): Dose-dependent effect; fold change (FC) (RAW264.7 [4]): 0.82; inhibition (RAW264.7 [5]): Dose-dependent effect; inhibition (RAW264.7 [7]): Dose-dependent effect; inhibition (RAW264.7 [8]): Active; inhibition (RAW264.7 [9]): Dose-dependent effect; inhibition (RAW264.7 [10]): Dose-dependent effect; inhibition at 5 µM (RAW264.7 [11]): 59.3%; fold change (FC) (RAW264.7 [12]): 0.52; inhibition (RAW264.7 [13]): Dose-dependent effect; inhibition (RAW264.7 [14]): Dose-dependent effect
O=C(Nc1ccc(C(F)(F)F)cc1)c1cc(-c2ccc(F)cc2F)ccc1O	7.87 min	85.2%		
O=C(Nc1cccc(C(F)(F)F)c1)c1cc(-c2ccc(F)cc2F)ccc1O	7.27 min	96.7%	4.57 µM	
C#Cc1cccc(NC(=O)c2cc(-c3ccc(F)cc3F)ccc2O)c1	6.37 min	63%		
COc1ccc(NC(=O)c2cc(-c3ccc(F)cc3F)ccc2O)cc1OC	7.61 min	98.9%		
O=C(Nc1ccc(Cl)cc1F)c1ccccc1O			> 10 µM	IC50 (RAW264.7 [15]): 15 µM

More lines, main results first:

Retention_time [1]	Structure (SMILES)	viability at 24 h, 5 µM [2]	IC50 (RAW264.7 [6])	further results
7.72 min	O=C(Nc1ccc(F)c(F)c1)c1cc(-c2ccc(F)cc2F)ccc1O	78.4%		
9.07 min	O=C(Nc1ccc(Cl)cc1F)c1cc(-c2ccc(F)cc2F)ccc1O	77.5%		
6.45 min	O=C(Nc1ccc(F)cc1F)c1cc(-c2ccc(F)cc2F)ccc1O	110%		
5.44 min	O=C(Nc1ccccc1C(F)(F)F)c1cc(-c2ccc(F)cc2F)ccc1O	99.4%		
7.8 min	O=C(Nc1cc(F)ccc1F)c1cc(-c2ccc(F)cc2F)ccc1O	102%	3.67 µM	inhibition (RAW264.7 [3]): Dose-dependent effect; fold change (FC) (RAW264.7 [4]): 0.76; inhibition (RAW264.7 [5]): Dose-dependent effect; inhibition (RAW264.7 [7]): Dose-dependent effect; inhibition (RAW264.7 [8]): Active; inhibition (RAW264.7 [9]): Dose-dependent effect; inhibition (RAW264.7 [10]): Dose-dependent effect; inhibition at 5 µM (RAW264.7 [11]): 80.5%; fold change (FC) (RAW264.7 [12]): 0.55; inhibition (RAW264.7 [13]): Dose-dependent effect; inhibition (RAW264.7 [14]): Dose-dependent effect
5.89 min	COc1cccc(NC(=O)c2cc(-c3ccc(F)cc3F)ccc2O)c1	105%		
